The record followed here is ChEMBL document CHEMBL4513216, “Probing the Open Global Health Chemical Diversity Library for Multistage-Active Starting Points for Next-Generation Antimalarials” (ACS Infect Dis, 2020).

The series is described as follows: Toxicity liver stage against HepG2, at 10uM. The class given is cell-based. Set-up: test concentration 10 uM, cell line HepG2-A16-CD81EGFP. The conditions noted are these: human, HepG2-A16-CD81EGFP cells; read-out: INHIBITION
A digest of the protocol:
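Uninfected HepG2-A16-CD81EGFP cells, 3 × 10^3 per well, 1536-well, plated on prespotted compound at 10 μM final, parasite-free screening media added to match infected plates; puromycin 10 μM positive, DMSO 0.5% negative; run in parallel with 48 h PbLuc assay at 37 °C, 5% CO2; viability by CellTiter-Glo luminescence, normalized to controls.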
Consider `CCN(C)C(=O)c1cc(-c2ccn(C(C)C)n2)n2ccccc12`, for which the cytotoxicity at 10 µM is -4.35%.

For the compound `c1csc(-c2nc(CNC3CCc4ncnn4C3)co2)c1` (stereo unspecified), the cytotoxicity at 10 µM was -5.69%.

`O=C(NCCNc1ncccn1)C1CCCC1`: the cytotoxicity at 10 µM was -22.9%.

Consider `COC(=O)c1cccc(S(=O)(=O)NC(=O)COC2CCCC2)c1`, for which the cytotoxicity at 10 µM was -1.03%.

With `O=C(COCC1CCCO1)N1CCCN(Cc2ccccc2F)CC1` (stereo unspecified), the cytotoxicity at 10 µM was 2.86%.

For the compound `CNC(=O)[C@@H](c1ccccc1F)N1CCC[C@H]1C(=O)NC1CCCC1`, the cytotoxicity at 10 µM is 0.344%.

On to `Cc1nc(C)n(CC2CCCN2c2ncnc3ccsc23)n1` (stereo unspecified), for which the cytotoxicity at 10 µM worked out at 7.61%.

On to `O=C(N1CCSCC1)C1(O)Cc2ccccc2C1`, for which the cytotoxicity at 10 µM was determined as 6.35%.

Turning to `Cc1cc(CN(C)Cc2ncc(-c3ccccc3)o2)no1`, the cytotoxicity at 10 µM was -13.8%.

With `Cc1nn2c(N3CCCC(C#N)C3)cc(-c3ccccc3)nc2c1C` (stereo unspecified), the cytotoxicity at 10 µM is -0.828%.

As to `COc1cccc([C@H]2CN(C(=O)c3noc4c3CCCC4)C[C@@H]2N)c1`, the cytotoxicity at 10 µM turned out to be 2.57%.

Regarding `CNC(=O)N1C[C@H]2N(c3ncccn3)CCC[C@@]2(C(=O)NCC2CC2)C1`, the cytotoxicity at 10 µM is -101%.

As to `O=C(NCCc1cscn1)c1coc(CN2CCOCC2)c1`, the cytotoxicity at 10 µM was -3.7%.

On to `O=C(NCc1nncn1-c1ccccc1)C1CCCC1`, for which the cytotoxicity at 10 µM is -11.5%.

As to `COc1cccc(NC(=O)CNc2ccc(C(=O)N(C)C)c(Cl)c2)c1`, the cytotoxicity at 10 µM was 6.91%.

In the case of `CCS(=O)(=O)CC(=O)NC(C)c1ccc(F)cc1F` (stereo unspecified), the cytotoxicity at 10 µM is 1.73%.

For the compound `CCCS(=O)(=O)N1CCN(c2cc(-n3cnc(C)c3C)ncn2)CC1`, the cytotoxicity at 10 µM came out at 5.54%.

With `Cc1nn(-c2ccccc2)c(C)c1CNC(=O)NC1CC1`, the cytotoxicity at 10 µM is 7.59%.

As to `NC(=O)c1cccc(-c2cnc(C3CCCNC3)cn2)c1` (stereo unspecified), the cytotoxicity at 10 µM is -0.055%.

Consider `CSCc1ccc(CNCCN2CCOCC2)o1`, for which the cytotoxicity at 10 µM is -0.583%.

Turning to `CS(=O)(=O)NC[C@H]1OC[C@H]2CN(CCc3ccccc3)CC[C@H]21`, the cytotoxicity at 10 µM was -3.53%.

Regarding `Cc1n[nH]cc1CNC1CCN(c2cccc(C(F)(F)F)c2)CC1`, the cytotoxicity at 10 µM was -64.8%.

Turning to `Cc1ccc(NC(=O)C(C)N2CCCN(c3nccs3)CC2)c(C)c1` (stereo unspecified), the cytotoxicity at 10 µM came to 2.72%.

Regarding `Cc1cnccc1CN(C)C(=O)c1cccc(CCC(C)(C)O)c1`, the cytotoxicity at 10 µM is -3.55%.

In the case of `O=C([C@@H]1COC[C@H]2CN(CC3CCCC3)C[C@H]21)N1CCOCC1`, the cytotoxicity at 10 µM stood at 14.9%.

In the case of `Cc1ncsc1CN1C[C@H](NC(=O)C2CCOCC2)[C@@H](C(C)C)C1`, the cytotoxicity at 10 µM was determined as 6.67%.

Regarding `Cc1cccc(CNC(=O)CC2CCN(Cc3ccccn3)CC2)n1`, the cytotoxicity at 10 µM stood at 10.1%.

Regarding `Cc1ccnc(NC(=O)c2[nH]nc(C(C)C)c2Br)c1`, the cytotoxicity at 10 µM amounted to 12.9%.

For the compound `Cc1noc(CNC(=O)c2ccccc2-n2cc(CN)cn2)n1`, the cytotoxicity at 10 µM is -19.6%.

Turning to `CC1(C)CNC(=O)c2nc(C3CCCN(S(C)(=O)=O)C3)[nH]c2C1` (stereo unspecified), the cytotoxicity at 10 µM was determined as 0.611%.

In the case of `CN1CC2(CCN(C(=O)CCCOCc3ccccc3)C2)OC1=O` (stereo unspecified), the cytotoxicity at 10 µM stood at 4.49%.

Turning to `CC(c1cc(O)nc(NC2CCCC2)n1)n1ncc2ccccc2c1=O` (stereo unspecified), the cytotoxicity at 10 µM came out at 22.9%.

For `c1cc(C2CCN(Cc3nc(C4CC4)no3)CC2)[nH]n1`, the cytotoxicity at 10 µM amounted to 7.45%.

`CN(Cc1cnn(C)c1)C(=O)NCc1cc(Br)cs1`: the cytotoxicity at 10 µM was -10.1%.

On to `CC(=O)N1CCO[C@@H]2CN(C(=O)NCc3cccnc3)CC[C@@H]2C1`, for which the cytotoxicity at 10 µM is 7.34%.

For `O=C(c1c[nH]c2ccccc2c1=O)N1CCSCC1`, the cytotoxicity at 10 µM is -5.63%.

Take `NC(=O)N1Cc2nccn2CC(Cn2ncccc2=O)C1` (stereo unspecified): the cytotoxicity at 10 µM worked out at 3.19%.

Turning to `O=C1CC2(CCN(Cc3ccc(-c4ccn[nH]4)s3)CC2)CN1`, the cytotoxicity at 10 µM is -137%.

Consider `CC(C)NC(=O)Nc1ccc(-c2nc3c([nH]2)CCNC3)cc1`, for which the cytotoxicity at 10 µM was -3.5%.

Take `CN(c1ccc(C(=O)NCCCN2CCCCC2)c(Cl)c1)S(C)(=O)=O`: the cytotoxicity at 10 µM is -0.313%.

For the compound `CNS(=O)(=O)Cc1ccc(CNC(=O)c2cccc(C)n2)cc1`, the cytotoxicity at 10 µM was -3.79%.

Turning to `Cc1nc(N2CCOCC2)sc1C(=O)NCC(C)(C)N1CCCCC1`, the cytotoxicity at 10 µM was found to be 5.7%.

As for `Cc1cc(CNCCNS(C)(=O)=O)sc1Br`, the cytotoxicity at 10 µM was -4.6%.

As for `Cc1ccn(CCC(=O)NC(C)Cc2ccco2)n1` (stereo unspecified), the cytotoxicity at 10 µM was -4.1%.

Regarding `CCN(CC)c1ccc(C(=O)NCC2(C(N)=O)CCOCC2)cn1`, the cytotoxicity at 10 µM was 2.99%.

As to `CCc1nc(C2CCCN2C(=O)c2cc(C3CC3)[nH]n2)no1` (stereo unspecified), the cytotoxicity at 10 µM was 1.03%.

With `CC1CN(C)c2ccccc2CN1C(=O)CSc1ccncc1` (stereo unspecified), the cytotoxicity at 10 µM is -12.6%.

`Fc1cccc(-c2nc(CN3CCCC3Cn3cccn3)co2)c1` (stereo unspecified): the cytotoxicity at 10 µM is -11%.

Take `Cc1cc(C2CCCN2Cc2ccn(C)c(=O)c2)no1` (stereo unspecified): the cytotoxicity at 10 µM is -9.03%.

In the case of `Cc1cc(C)n(CC2CCCN2C(=O)c2ccc3nnc(C)n3c2)n1` (stereo unspecified), the cytotoxicity at 10 µM is -3.6%.

As to `Cc1ccc2nc(C(=O)N3C[C@@H](C(=O)O)[C@H](c4ccccc4)C3)cn2c1`, the cytotoxicity at 10 µM was determined as 5.96%.

With `CN1CCC2(CC1)CCN(C(=O)c1onc3ccccc13)C2`, the cytotoxicity at 10 µM is -9.14%.

For `CCc1nnc2n1CCN(C(=O)c1cc3ccc(C)cc3[nH]1)C2`, the cytotoxicity at 10 µM was -4.87%.

As to `O=C(c1csc2nc(-c3ccc(Cl)cc3)cn12)N1CCCC(CO)C1` (stereo unspecified), the cytotoxicity at 10 µM worked out at 2.2%.

For `c1ccc(CNC[C@H]2Cn3ccnc3CO2)cc1`, the cytotoxicity at 10 µM is -5.25%.

Turning to `Cc1ccnc(N2CCC(NCCOc3ccccc3)CC2)n1`, the cytotoxicity at 10 µM was -1.21%.

`Cc1csc(N2CCN(Cc3cnc(C)s3)CC2C)n1` (stereo unspecified): the cytotoxicity at 10 µM was 14.7%.

Turning to `CCN(CC)C(=O)[C@@H]1C[C@@H](NC(=O)c2ccn(C(C)(C)C)c2)CN1C`, the cytotoxicity at 10 µM was -4.12%.

`Cc1ccc(OCCN2CCN(Cc3cnn(CCO)c3)CC2)cc1`: the cytotoxicity at 10 µM is -2.4%.

As for `Cc1cc(O)c(OCC(=O)/N=c2/[nH]c3c(s2)CCC3)cn1`, the cytotoxicity at 10 µM stood at 10.4%.

Consider `CN(C)S(=O)(=O)c1ccc(CN2CCCC2c2ccc[nH]2)o1` (stereo unspecified), for which the cytotoxicity at 10 µM is -4.03%.

`Cc1nc(C(=O)N2CCc3[nH]nc(Nc4ccccc4)c3C2)co1`: the cytotoxicity at 10 µM stood at 6.11%.

In the case of `CCCN(CCn1c(=O)oc2ccccc21)CC1CC1`, the cytotoxicity at 10 µM is 1.78%.

Consider `CN(C)Cc1ccnc(C2CCCN2Cc2ccc3ncccc3c2)n1` (stereo unspecified), for which the cytotoxicity at 10 µM was 0.026%.

In the case of `Cc1nc(CN2CCO[C@@H]3CN(Cc4ccsc4)C[C@@H]3C2)cs1`, the cytotoxicity at 10 µM came out at 2.99%.

Turning to `CC(C)n1cc(CN2CCCN(C(=O)C3CCCN3C)CC2)cn1` (stereo unspecified), the cytotoxicity at 10 µM is -10%.

Turning to `CC(C)n1c(=O)[nH]c2cn(-c3ccc(Cl)cc3)c(=O)n21`, the cytotoxicity at 10 µM was -0.769%.

Consider `CN(C)CCn1ccnc1C1CCCN(c2ncc(Cl)cc2F)C1` (stereo unspecified), for which the cytotoxicity at 10 µM is -1.75%.

On to `CCc1ncc2c(n1)CN(CC(=O)Nc1cc(C)no1)CC2`, for which the cytotoxicity at 10 µM is -16.9%.

For the compound `CC(C)Oc1cc(N2CCN(Cc3ccsc3)C(CCO)C2)nc(N)n1` (stereo unspecified), the cytotoxicity at 10 µM was -6.35%.

For `COc1cc(CN[C@@H]2COC[C@H]2Cc2cc(C)no2)cc(OC)c1`, the cytotoxicity at 10 µM was 0.975%.
